Source: ChEMBL document CHEMBL1142386, “Synthesis and structure-activity relationship studies in peripheral benzodiazepine receptor ligands related to alpidem” (Bioorg Med Chem, 2008)

The molecules below were run against Translocator protein (Rattus norvegicus, UniProt P16257) (assay: Displacement of [3H]PK115 from peripheral benzodiazepine receptor in Sprague-Dawley rat cortical membrane).
Procedure, shortened: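 Male Sprague–Dawley rats, 200–250 g; cerebral cortex homogenized in ice-cold PBS pH 7.4, washed twice by centrifugation at 40,000g. Filtration on PEI-presoaked GF/B filters, scintillation counting. IC50 from 6–10 concentrations in triplicate; mean ± SEM of three determinations.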

Sequence of Translocator protein (P16257 whole entry, looked up): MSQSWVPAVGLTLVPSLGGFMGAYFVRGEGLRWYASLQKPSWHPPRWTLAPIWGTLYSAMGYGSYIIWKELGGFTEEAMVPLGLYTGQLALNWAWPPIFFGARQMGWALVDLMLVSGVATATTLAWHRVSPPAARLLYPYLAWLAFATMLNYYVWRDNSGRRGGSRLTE

In order of rising IC50:
1. CN(C(=O)/C=C1\c2nc3ccccc3cc2C(=O)N1c1ccc(Cl)cc1)c1ccc(Cl)cc1  0.62 nM
2. COc1ccc(N(C)C(=O)/C=C2\c3nc4ccccc4cc3C(=O)N2c2ccc(Cl)cc2)cc1  0.9 nM
3. CN(C(=O)/C=C1\c2nc3ccccc3cc2C(=O)N1c1ccccc1)c1ccc(Cl)cc1  10 nM
4. COc1ccc(N(C)C(=O)/C=C2\c3nc4ccccc4cc3C(=O)N2c2ccccc2)cc1  12 nM
5. CCN(Cc1ccccc1)C(=O)/C=C1\c2nc3ccccc3cc2C(=O)N1c1ccc(Cl)cc1  15 nM
6. CN(Cc1ccccc1)C(=O)/C=C1\c2nc3ccccc3cc2C(=O)N1c1ccc(Cl)cc1  26 nM
7. CN(C(=O)/C=C1\c2nc3ccccc3cc2C(=O)N1c1ccc(Cl)cc1)c1ccccc1  44 nM
8. CN(C(=O)/C=C1\c2nc3ccccc3cc2C(=O)N1c1ccc(Cl)cc1)c1ccc(O)cc1  74 nM
9. COc1ccc(NC(=O)/C=C2\c3nc4ccccc4cc3C(=O)N2c2ccc(Cl)cc2)cc1  76 nM
10. C#CCN(C)C(=O)/C=C1\c2nc3ccccc3cc2C(=O)N1c1ccc(Cl)cc1  320 nM
11. COc1ccc(N(C)C/C=C2\c3nc4ccccc4cc3C(=O)N2c2ccc(Cl)cc2)cc1  2360 nM
